The record followed here is ChEMBL document CHEMBL1811784, “Synthesis and SERCA activities of structurally simplified cyclopiazonic acid analogues” (Bioorg Med Chem, 2011).

A value given as a limit tells only on which side of the number the result lay.

This assay is described as follows: Inhibition of Heliothis virescens SERCA expressed in Sf9 cells assessed as ATP depletion measured after 60 mins by luciferin/luciferase coupled reporter gene assay. In short, it runs like this: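 Microsomal membranes from Sf9 cells coinfected with baculovirus carrying full-length H. virescens SERCA (aa 2-1000), MOI 0.3, harvested after 3 days. 0.4 µg/mL enzyme with 0.05 mM ATP, inhibitor 3.2 nM–50 µM final, MOPS pH 7.5 buffer with Mg2+, Ca2+/EGTA, A23187. Remaining ATP read by luciferin/luciferase luminescence. Quadruplicates, normalized, sigmoid fit for IC50. Luciferase-only counterscreen run without SERCA.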
In general terms: In a reporter assay the amount or activity of a reporter protein is the signal.
As for `C/C(O)=C1\C(=O)[C@H]2[C@H]3c4c[nH]c5cccc(c45)C[C@H]3C(C)(C)N2C1=O`, the IC50 is 0.5 µM.

For the compound `C/C(O)=C1\C(=O)[C@@H]2[C@H]3c4c[nH]c5cccc(c45)C[C@@H]3C(C)(C)N2C1=O`, the IC50 amounted to 5 µM.

Regarding `COC(=O)[C@H]1NC(C)(C)[C@@H]2Cc3cccc4[nH]cc(c34)[C@H]12`, the IC50 was more than 50 µM.

With `CC(C)(C)c1cc(O)c(C(C)(C)C)cc1O`, the half-maximal inhibitory concentration (IC50) was 0.13 µM.

Consider `CC(O)=C1C(=O)C2Cc3ccccc3C(C)(C)N2C1=O` (mixture of isomers), for which the IC50 was found to be 6.3 µM.

With `CC(O)=C1C(=O)C2c3ccccc3C(C)(C)N2C1=O` (mixture of isomers), the IC50 was more than 50 µM.

With `CC(O)=C1C(=O)[C@H]2[C@H]3CCCC[C@H]3C(C)(C)N2C1=O` (mixture of isomers), the IC50 came to 19.9 µM.

Take `CC(O)=C1C(=O)[C@@H]2[C@H]3CCCC[C@H]3C(C)(C)N2C1=O` (mixture of isomers): the IC50 was 0.63 µM.

As for `CC(O)=C1C(=O)N2c3ccccc3C(C)(C)N2C1=O` (mixture of isomers), the IC50 is 40 µM.

Turning to `CC(O)=C1C(=O)N2[C@H]3CCCC[C@H]3C(C)(C)N2C1=O` (mixture of isomers), the IC50 is 40 µM.

Regarding `CC(=O)C1=C(O)[C@@H]2[C@H]3c4c[nH]c5cccc(c45)C[C@H]3C(C)(C)N2C1=O` [CYCLOPIAZONIC ACID], the IC50 was 0.01 µM.

With `C/C(O)=C1\C(=O)[C@@H]2[C@H]3[C@@H]4C(=O)N(C)c5cccc(c54)C[C@H]3C(C)(C)N2C1=O` [SPERADINE A], the IC50 turned out to be 8 µM.

As usually defined, the IC50 is the midpoint of a concentration-inhibition curve.
